The text below walks through data of ChEMBL document CHEMBL4024709, “Synthesis and biological evaluation of hypoxia-activated prodrugs of SN-38” (Eur J Med Chem, 2017).

A short description of data set [1]: Stability of the compound in phosphate buffered saline assessed as compound remaining at 5 uM after 48 hrs by HPLC method. The class given is physicochemical. The conditions noted are these: read-out: Stability. The procedure, abridged: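 Compound held in 10 mM PBS pH 7.4 at 37 °C for 48 h; percent remaining measured.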
Data set [2] is described as follows: Stability of the compound in mouse liver microsomes assessed as compound remaining at 5 uM after 6 hrs in absence of NADPH by HPLC method. It is filed as ADME, microsome. The conditions noted are these: read-out: Stability. The procedure, abridged:
(§1)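 Final mix: 5 µM compound, mouse liver microsomes 1 mg/mL, 5 mM MgCl2, ±1 mM NADPH, in 10 mM PBS pH 7.4 at 37 °C. Preincubated, then started by adding microsomes. Samples at 0–6 h quenched with cold methanol and centrifuged. Supernatant run on C18 HPLC (5–95% CH3CN/0.1% TFA, 373 nm); percent remaining at 6 h.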
(In general: Liver microsomes are vesicles of endoplasmic reticulum, rich in cytochrome P450 enzymes.)

A short description of data set [3]: Stability of the compound in mouse liver microsomes assessed as compound remaining at 5 uM after 6 hrs in presence of NADPH by HPLC method. The class given is ADME, microsome. The settings on record: read-out: Stability. The procedure, abridged: as §1
Data set [4] has as its system HT-29. Briefly: Cytotoxicity against human HT-29 cells pretreated for 24 hrs under hypoxic condition followed by compound washout measured after 72 hrs by MTT assay. It is filed as functional, cell-based. The procedure, abridged: (§2)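 HT29 in McCoy's 5A, H460 in RPMI 1640, each with 10% FBS and 1% pen-strep, 37 °C, 5% CO2. Seeded and grown 24 h, then exposed for 24 h to serial dilutions (DMSO ≤0.1% final) in hypoxia (94% N2/5% CO2/1% O2 chamber) or air.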
On the technique in general: Tetrazolium assays rely on reduction of a dye to a coloured formazan, in cell work by metabolically active cells.

In data set [5] the test system is HT-29. The experiment in a line: Cytotoxicity against human HT-29 cells pretreated for 24 hrs under normoxic condition followed by compound washout measured after 72 hrs by MTT assay. It is filed as cell-based. An outline of the steps: as §2
The subject of data set [6] is HT-29. Briefly: Selectivity ratio of IC50 for human HT-29 cells under normoxic condition to IC50 for human HT-29 cells under hypoxic condition.
For data set [7], the system named is NCI-H460. Briefly: Cytotoxicity against human NCI-H460 cells pretreated for 24 hrs under hypoxic condition followed by compound washout measured after 72 hrs by MTT assay. It is filed as functional, cell-based. An outline of the steps: as §2
Data set [8] deals with NCI-H460. Briefly: Cytotoxicity against human NCI-H460 cells pretreated for 24 hrs under normoxic condition followed by compound washout measured after 72 hrs by MTT assay. The class given is cell-based. An outline of the steps:
as §2

Data set [9] relates to NCI-H460. Briefly: Selectivity ratio of IC50 for human NCI-H460 cells under normoxic condition to IC50 for human NCI-H460 cells under hypoxic condition.

What is called IC50 is the concentration that gives 50% inhibition.

As to `CCc1c2c(nc3ccc(OCc4cnc([N+](=O)[O-])n4C)cc13)-c1cc3c(c(=O)n1C2)COC(=O)[C@]3(O)CC`, in data set [1], the remaining at 48 h, 5 µM came out at 100%. In addition, the remaining at 6 h, 5 µM in data set [2] was 94%; in data set [3], 72%. For the same compound, the IC50 in the data set with HT-29 [4] was 3.89 µM; in the data set with HT-29 [5] it was 14.9 µM; in the data set on NCI-H460 [7] it was 0.14 µM; with NCI-H460 [8] it was 0.52 µM. For the same compound, the “Ratio IC50” value in the data set on HT-29 [6] was 3.82; with NCI-H460 [9], 3.71.

With `Cn1c(COP(=O)(NCCBr)NCCBr)cnc1[N+](=O)[O-]` [EVOFOSFAMIDE], the IC50 with HT-29 [4] was 49.5 µM; in the data set with HT-29 [5] it was > 100 µM; in the data set with NCI-H460 [7], 9.08 µM; in the data set on NCI-H460 [8], 51 µM. The “Ratio IC50” value was >2.02 in the data set on HT-29 [6] and 5.61 in the data set on NCI-H460 [9].

As to `CCc1c2c(nc3ccc(OC(=O)N(C)CCN(C)C(=O)OCc4cnc([N+](=O)[O-])n4C)cc13)-c1cc3c(c(=O)n1C2)COC(=O)[C@]3(O)CC`, in data set [1], the remaining at 48 h, 5 µM stood at 99%. In addition, the results for the remaining at 6 h, 5 µM in [2] and in data set [3] were 92% and 13%, respectively. Besides, the IC50 in the data set with HT-29 [4] was 75.9 µM; in the data set on HT-29 [5], > 100 µM; with NCI-H460 [7], 7.56 µM; in the data set with NCI-H460 [8], 8.27 µM. The entries for the “Ratio IC50” value with HT-29 [6] and in the data set on NCI-H460 [9] were >1.32 and 1.09, respectively.

As to `CCc1c2c(nc3ccc(O)cc13)-c1cc3c(c(=O)n1C2)COC(=O)[C@]3(O)CC` [7-ETHYL-10-HYDROXYCAMPTOTHECIN], the IC50 with HT-29 [4] amounted to 3.71 µM; with HT-29 [5] it was 2.74 µM; in the data set on NCI-H460 [7], 0.06 µM; in the data set on NCI-H460 [8], 0.05 µM. Moreover, the “Ratio IC50” value in the data set with HT-29 [6] amounted to 0.74; in the data set on NCI-H460 [9], 0.83.
